The values below come from ChEMBL document CHEMBL1938336, “Quinolone derivatives containing strained spirocycle as orally active glycogen synthase kinase 3β (GSK-3β) inhibitors for type 2 diabetics” (Bioorg Med Chem, 2012).

Values after ≈ are worked out from the molar mass of the structure shown.

Broadly, the inhibition in vivo is the percentage by which the read-out fell short of the control. In general, EC50 refers to the concentration that produces a half-maximal response. Usually IC50 stands for the midpoint of a concentration-inhibition curve. The AUC(0-t) is the area under the concentration-time curve up to a stated or last time point. Low readings indicate low exposure, high ones high exposure. As a reminder, the Kp is tissue or fluid exposure divided by exposure in the circulation. By AUC is commonly meant concentration integrated over time. Read a low AUC as less exposure.

Data set [1] addresses T1, Glycogen synthase kinase-3 beta (Homo sapiens, UniProt P49841). The data set is described as follows: Inhibition of GSK3-beta in human HepG2 cells assessed as incorporation of [3H]glucose into glycogen at 30 uM after 3 hrs by liquid scintillation counting relative to CHIR99021. It is filed as cell-based. In a few lines: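 Hep G2 cells seeded at 1 × 10^5 per well and cultured 3 days, then serum-starved 3 h in low-glucose DMEM. Compound added at varying concentrations with […] D-[2-3H]glucose (0.3% DMSO final) for 3 h at 37 °C. Cells lysed in KOH, glycogen ethanol-precipitated, and [3H] incorporation counted by scintillation. Efficacy is % of reference at 30 µM; n = 3.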
Target sequence in this assay (P49841 whole entry, looked up): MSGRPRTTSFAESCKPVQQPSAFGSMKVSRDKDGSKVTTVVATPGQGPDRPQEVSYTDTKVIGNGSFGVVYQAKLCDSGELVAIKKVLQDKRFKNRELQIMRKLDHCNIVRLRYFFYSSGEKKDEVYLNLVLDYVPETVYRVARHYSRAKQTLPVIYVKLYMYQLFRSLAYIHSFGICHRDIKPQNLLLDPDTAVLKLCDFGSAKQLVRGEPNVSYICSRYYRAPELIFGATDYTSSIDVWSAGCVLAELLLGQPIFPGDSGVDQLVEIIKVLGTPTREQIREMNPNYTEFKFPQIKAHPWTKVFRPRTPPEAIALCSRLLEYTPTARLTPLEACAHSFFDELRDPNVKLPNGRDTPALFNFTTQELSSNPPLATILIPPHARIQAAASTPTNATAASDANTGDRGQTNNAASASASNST

In data set [2] the test system is Mus musculus. The experiment in a line: Antidiabetic activity in fasted ICR mouse assessed as inhibition of plasma glucose concentration at 300 mg/kg, po administered 30 mins prior to glucose-challenge by oral glucose tolerance test. It is filed as functional. In a few lines: (§1)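 7-week-old ICR mice fasted 15–17 h, dosed orally with compound suspended in 0.3% CMC-Na or with vehicle. Glucose 5 g/kg given orally 30 min later. Tail-vein blood sampled before dosing and at 0, 0.5, 1 and 2 h after the glucose load; plasma glucose measured by glucose C II-test. The summed 0.5 + 1 h glucose values are expressed as % decrease versus vehicle.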

For data set [3], the target named is T1, Glycogen synthase kinase-3 beta. The experiment in a line: Inhibition of GSK3-beta in human HepG2 cells assessed as incorporation of [3H]glucose into glycogen after 3 hrs by liquid scintillation counting. Type of data set: cell-based.
Target sequence in this assay (P49841 whole entry): as the sequence (P49841 whole entry, looked up) above
For data set [4] the target is unchanged. The data set is described as follows: Inhibition of human recombinant GSK3-beta after 1 hr by KinaseGlo luciferase assay. For orientation: Kinase-Glo measures the ATP left after a reaction by luminescence.
Target sequence in this assay (P49841 whole entry): as the sequence (P49841 whole entry, looked up) above
The subject of data set [5] is Escherichia coli. The experiment in a line: Antibacterial activity against Escherichia coli after 18 hrs by microdilution method. Type of data set: organism-based.
The test system of data set [6] is Staphylococcus aureus. The experiment in a line: Antibacterial activity against Staphylococcus aureus after 18 hrs by microdilution method. The settings on record: in vitro. Type of data set: organism-based. For orientation: Dilution methods test growth across graded concentrations, often in twofold steps.
Data set [7] can be described thus: AUC (0 to 25 hrs) in ICR mouse plasma at 300 mg/kg, po. More on the design: time < 25 hr, dose 300 mg/kg, route oral. It is filed as ADME, organism-based.
Data set [8] in a line: Ratio of drug uptake in ICR mouse liver to ICR mouse plasma at 300 mg/kg, po at 4 hrs. More on the design: dose 300 mg/kg, route oral. Type of data set: ADME, organism-based. In a few lines:
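Liver and plasma concentrations measured 4 h after an oral 300 mg/kg dose in ICR mice; ratio given as liver/plasma; means, n = 5–6.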

Data set [9] in a line: AUC in ICR mouse liver at 300 mg/kg, po. It is filed as ADME, organism-based. Further details: dose 300 mg/kg, route oral. Summed up:
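ICR mice dosed orally at 300 mg/kg. Liver AUC was calculated from the plasma AUC and the liver-to-plasma concentration ratio at 4 h post-dose. Means, n = 5–6.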

In data set [10] the test system is Mus musculus. The experiment in a line: Ratio of AUC (0 to 25 hrs) in ICR mouse plasma to AUC in ICR mouse liver at 300 mg/kg, po. It is filed as ADME, organism-based. More on the design: dose 300 mg/kg, route oral. The note with it: in vivo.
The test system of data set [11] is Mus musculus. The data set is described as follows: Antidiabetic activity in fasted ICR mouse assessed as inhibition of plasma glucose concentration at 50 mg/kg, po administered 30 mins prior to glucose-challenge by oral glucose tolerance test. Type of data set: functional. In a few lines:
as §1

The test system of data set [12] is Mus musculus. The data set is described as follows: Antidiabetic activity in fasted ICR mouse assessed as inhibition of plasma glucose concentration at 100 mg/kg, po administered 30 mins prior to glucose-challenge by oral glucose tolerance test. It is filed as functional. Summed up: as §1
The test system of data set [13] is Mus musculus. The experiment in a line: Antidiabetic activity in fasted ICR mouse assessed as inhibition of plasma glucose concentration at 150 mg/kg, po administered 30 mins prior to glucose-challenge by oral glucose tolerance test. Type of data set: functional. In a few lines: as §1
The subject of data set [14] is Mus musculus. The data set is described as follows: Antidiabetic activity in po dosed fasted ICR mouse assessed as inhibition of plasma glucose concentration administered 30 mins prior to glucose-challenge by oral glucose tolerance test. It is filed as functional, organism-based. In a few lines: as §1

For `Cc1cnc(-c2cnc(NCCNc3ccc(C#N)cn3)nc2-c2ccc(Cl)cc2Cl)[nH]1` [LADUVIGLUSIB], in data set [1], the Efficacy was 100%. Moreover, the inhibition in vivo at 300 mg/kg in data set [2] was 38%.
In the case of `Nc1c(F)c(NCCNc2ccccn2)c2c3c1c(=O)c(C(=O)O)cn3C1(CCCC1)CO2`, the EC50 in data set [3] was 20000 nM.
As for `Nc1c(F)c(NCCNc2ccccn2)c2c3c1c(=O)c(C(=O)O)cn3C1(CCC1)CCO2`, the IC50 in data set [4] amounted to 36 nM. Moreover, in [3], the EC50 came out at 3200 nM. The Efficacy in data set [1] worked out at 65%. For the same molecule, the results for the MIC in data set [5] and in data set [6] were more than 34 µM and 18 µM (≈ 8.16 µg/mL), respectively. The AUC(0-t) at 25 h in data set [7] worked out at 24 µM·h. The Kp at 4 h in data set [8] is 32. The molecule also had an AUC in data set [9] of 760 µM·h. Besides, in data set [10], the “Ratio AUC” value was 32. The inhibition in vivo at 300 mg/kg in [2] worked out at 31%. Moreover, the inhibition in vivo at 50 mg/kg in [11] turned out to be 20%. The inhibition in vivo at 100 mg/kg in data set [12] worked out at 32%. The inhibition in vivo at 150 mg/kg in data set [13] amounted to 39%. Moreover, the inhibition result in [14] is “Dose-dependent effect”.
For `Nc1c(F)c(NCCNc2ccccn2)c2c3c1c(=O)c(C(=O)O)cn3C1(CCCC1)CCO2`, in [4], the IC50 stood at 250 nM. Moreover, the EC50 in data set [3] amounted to 13000 nM. Moreover, the Efficacy in [1] turned out to be 85%. In addition, the MIC in data set [5] and in data set [6] was more than 34 µM each time.
For the molecule `CC1CC2(CCC2)n2cc(C(=O)O)c(=O)c3c(N)c(F)c(NCCNc4ccccn4)c(c32)O1` (configuration not stated), the IC50 in data set [4] came out at 250 nM. Also, the EC50 in data set [3] is 2100 nM. Besides, in [1], the Efficacy was found to be 94%. In addition, the MIC in data set [5] and in [6] was more than 34 µM throughout.
On to `Nc1c(F)c(NCCNc2ccccn2)c2c3c1c(=O)c(C(=O)O)cn3C1(CCO2)CC1`, for which the IC50 in data set [4] was determined as 37 nM. The Efficacy in data set [1] worked out at 42%. Moreover, the MIC in [5] came to 9 µM (≈ 3.96 µg/mL); in data set [6] it was 5 µM (≈ 2.2 µg/mL).
As to `Nc1c(F)c(NCCNc2ccccn2)c2c3c1c(=O)c(C(=O)O)cn3C1(CCC1)CCN2`, in data set [4], the IC50 stood at 550 nM. For the same molecule, in data set [1], the Efficacy is 12%. Further, the MIC in data set [5] and in data set [6] was more than 140 µM each time.
Regarding `Cc1c[nH]c(-c2cnc(NCCNc3ccc(C#N)cn3)nc2-c2ccc(Cl)cc2Cl)n1` [LADUVIGLUSIB], the exposure AUC(0-t) at 25 h in [7] turned out to be 210 µM·h. In addition, the Kp at 4 h in [8] amounted to 3.8. The molecule also came in with an AUC in data set [9] of 820 µM·h.
On to `CC1COc2c(NCCNc3ccccn3)c(F)c(N)c3c(=O)c(C(=O)O)cn(c23)C12CCC2` (configuration not stated), for which the half-inhibitory concentration (IC50) in [4] worked out at 10 nM. The EC50 in data set [3] worked out at 1400 nM. Also, in data set [1], the Efficacy amounted to 48%. Further, the MIC in data set [5] and in [6] was more than 34 µM throughout. The AUC(0-t) at 25 h in data set [7] was 6.8 µM·h. In [8], the Kp at 4 h stood at 32. The molecule also gave an AUC in [9] of 217 µM·h. Also, the inhibition in vivo at 300 mg/kg in [2] turned out to be 13%.
